Experimental data reported in paper PMC6810698 (European journal of nuclear medicine and molecular imaging, 2019).
Like-named read-outs stand apart in the source and are kept apart here.

Columns and labels:
SV2A [1] = target: T1, SV2A (Macaca mulatta, UniProt H9EQH8); format: in vivo, rhesus monkeys (Macaca mulatta); conditions: for Regional distribution volume (VT): 1TC model; for Regional non-displaceable binding potential (BPND): baseline scans (n = 4), reference region centrum semiovale
In short: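 Fasted rhesus monkeys were immobilised with ketamine (10 mg/kg im) and maintained on isoflurane (1.5–2.5% in oxygen). Radiotracer was infused iv over 3 min after a transmission scan, and dynamic list-mode data were collected for 120 min. MR-defined ROIs gave time–activity curves. VT came from a 1TC model with metabolite-corrected arterial plasma input, and BPND from VT with centrum semiovale as reference.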

human SV2A protein = conditions: cited from earlier work
SV2A [2] = target: T1, SV2A; experiment: SV2A occupancy from occupancy plot; format: in vivo, rhesus monkeys (Macaca mulatta); conditions: 0.15 mg/kg UCB-J, 10 min before 5-[^18F]UCB-J injection
In short: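 Baseline and blocking PET scans were run with iv radiotracer and arterial input. Regional VT came from 1TC kinetic modelling. Occupancy was derived from an occupancy plot of baseline regional VT against the baseline-minus-blocking VT difference.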

SV2A [3] = target: T1, SV2A; conditions: same dose of UCB-J (0.15 mg/kg), measured with [^11C]UCB-J; cited from earlier work
[4] = Plasma metabolite analysis; format: in vivo, rhesus monkeys (Macaca mulatta); conditions: 30 min after injection; rhesus monkey arterial plasma; n = 4
[5] = Radiotracer free fraction; format: in vitro ADME, rhesus monkeys (Macaca mulatta); conditions: ultrafiltration; rhesus monkey plasma; n = 4
In short: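 Plasma ultrafiltration was used. fP was taken as filtrate radioactivity concentration divided by total plasma activity, measured in triplicate per scan.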

[6] = baseline scan, centrum semiovale
[7] = baseline scan, cingulate cortex
[8] = baseline scan, nucleus accumbens
[9] = baseline scan, occipital cortex

T1 sequence (H9EQH8 1-742): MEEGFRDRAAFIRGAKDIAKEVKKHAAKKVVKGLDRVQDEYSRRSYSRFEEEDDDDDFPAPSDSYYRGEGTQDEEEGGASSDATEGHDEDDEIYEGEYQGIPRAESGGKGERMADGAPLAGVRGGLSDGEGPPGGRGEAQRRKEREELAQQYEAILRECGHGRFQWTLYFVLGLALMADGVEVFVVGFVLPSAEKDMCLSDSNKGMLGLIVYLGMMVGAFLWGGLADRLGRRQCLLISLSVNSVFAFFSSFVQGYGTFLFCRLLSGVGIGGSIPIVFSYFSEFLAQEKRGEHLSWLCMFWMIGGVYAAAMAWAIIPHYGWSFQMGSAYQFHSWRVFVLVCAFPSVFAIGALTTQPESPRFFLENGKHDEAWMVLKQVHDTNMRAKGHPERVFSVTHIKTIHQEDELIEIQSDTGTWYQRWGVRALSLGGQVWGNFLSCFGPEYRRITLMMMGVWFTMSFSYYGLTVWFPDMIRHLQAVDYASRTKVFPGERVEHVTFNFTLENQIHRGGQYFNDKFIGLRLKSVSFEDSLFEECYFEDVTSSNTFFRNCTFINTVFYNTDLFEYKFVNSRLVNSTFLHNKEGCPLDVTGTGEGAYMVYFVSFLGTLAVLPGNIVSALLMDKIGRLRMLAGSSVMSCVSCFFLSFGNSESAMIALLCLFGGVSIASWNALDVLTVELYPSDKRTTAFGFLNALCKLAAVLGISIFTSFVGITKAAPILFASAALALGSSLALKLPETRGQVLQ

Row | Compound | Regional distribution volume (VT) (SV2A [1]; baseline scan, amygdala) | Regional distribution volume (VT) (SV2A [1]; baseline scan, brainstem) | Regional distribution volume (VT) (SV2A [1]; baseline scan, caudate) | Regional distribution volume (VT) (SV2A [1]; [6]) | Regional distribution volume (VT) (SV2A [1]; baseline scan, cerebellum) | Regional distribution volume (VT) (SV2A [1]; [7]) | Regional distribution volume (VT) (SV2A [1]; baseline scan, frontal cortex) | Regional distribution volume (VT) (SV2A [1]; baseline scan, globus pallidus) | Regional distribution volume (VT) (SV2A [1]; baseline scan, hippocampus) | Regional distribution volume (VT) (SV2A [1]; baseline scan, insula) | Regional distribution volume (VT) (SV2A [1]; [8]) | Regional distribution volume (VT) (SV2A [1]; [9]) | Regional distribution volume (VT) (SV2A [1]; baseline scan, pons) | Regional distribution volume (VT) (SV2A [1]; baseline scan, putamen) | Regional distribution volume (VT) (SV2A [1]; baseline scan, temporal cortex) | Regional distribution volume (VT) (SV2A [1]; baseline scan, thalamus) | pIC50, binding affinity to human SV2A protein (human SV2A protein) | further results
1 | Cc1cnccc1CN1C[C@H](c2cc(F)c(F)c([18F])c2)CC1=O [(S)-5-[^18F]3, 4-(3,4-Difluoro-5-(fluoro-^18F)phenyl)-1-((3-methylpyridin-4-yl)methyl)pyrrolidin-2-one] | 5.0 mL/cm^−3 | 5.7 mL/cm^−3 | 6.6 mL/cm^−3 | 6.9 mL/cm^−3 | 5.7 mL/cm^−3 | 7.2 mL/cm^−3 | 7.2 mL/cm^−3 | 6.3 mL/cm^−3 | 5.7 mL/cm^−3 | 6.8 mL/cm^−3 | 6.3 mL/cm^−3 | 6.6 mL/cm^−3 | 6.1 mL/cm^−3 | 6.6 mL/cm^−3 | 6.5 mL/cm^−3 | 6.3 mL/cm^−3 |  | specific binding in brain (SV2A [1]; baseline scan, n = 1): lack of specific binding
2 | Cc1cnccc1CN1C[C@H](c2cc(F)c(F)c(F)c2)CC1=O [(S)-enantiomer] |  |  |  |  |  |  |  |  |  |  |  |  |  |  |  |  | 7.1 | 
3 | Cc1cnccc1CN1C[C@@H](c2cc(F)c(F)c(F)c2)CC1=O [UCB-J] |  |  |  |  |  |  |  |  |  |  |  |  |  |  |  |  | 8.2 | SV2A occupancy by UCB-J (SV2A [2]): 73%; SV2A occupancy by UCB-J (SV2A [3]): 87%
4 | [11CH3]c1cnccc1CN1C[C@@H](c2cc(F)c(F)c(F)c2)CC1=O [[^11C]UCB-J] | 24.1 ± 2.2 mL/cm^−3 | 20.1 ± 2.8 mL/cm^−3 | 40.3 ± 6.1 mL/cm^−3 | 11.1 ± 1.6 mL/cm^−3 | 30.5 ± 3.5 mL/cm^−3 | 47.3 ± 7.5 mL/cm^−3 | 48.9 ± 7.4 mL/cm^−3 | 24.5 ± 3.1 mL/cm^−3 | 31.3 ± 2.3 mL/cm^−3 | 47.7 ± 7.5 mL/cm^−3 | 45.7 ± 6.2 mL/cm^−3 | 45.1 ± 6.9 mL/cm^−3 | 19.8 ± 2.7 mL/cm^−3 | 40.1 ± 6.8 mL/cm^−3 | 42.8 ± 6.7 mL/cm^−3 | 36.2 ± 5.2 mL/cm^−3 |  | Regional non-displaceable binding potential (BPND) (SV2A [1]; amygdala): 1.2 ± 0.4; Regional non-displaceable binding potential (BPND) (SV2A [1]; brainstem): 0.8 ± 0.2; Regional non-displaceable binding potential (BPND) (SV2A [1]; caudate): 2.7 ± 0.7; Regional non-displaceable binding potential (BPND) (SV2A [1]; cerebellum): 1.8 ± 0.3; Regional non-displaceable binding potential (BPND) (SV2A [1]; cingulate cortex): 3.3 ± 0.9; Regional non-displaceable binding potential (BPND) (SV2A [1]; frontal cortex): 3.5 ± 0.9; Regional non-displaceable binding potential (BPND) (SV2A [1]; globus pallidus): 1.2 ± 0.2; Regional non-displaceable binding potential (BPND) (SV2A [1]; hippocampus): 1.9 ± 0.3; Regional non-displaceable binding potential (BPND) (SV2A [1]; insula): 3.3 ± 0.8; Regional non-displaceable binding potential (BPND) (SV2A [1]; nucleus accumbens): 3.2 ± 0.7; Regional non-displaceable binding potential (BPND) (SV2A [1]; occipital cortex): 3.1 ± 0.7; Regional non-displaceable binding potential (BPND) (SV2A [1]; pons): 0.8 ± 0.2; Regional non-displaceable binding potential (BPND) (SV2A [1]; putamen): 2.6 ± 0.5; Regional non-displaceable binding potential (BPND) (SV2A [1]; temporal cortex): 2.9 ± 0.6; Regional non-displaceable binding potential (BPND) (SV2A [1]; thalamus): 2.3 ± 0.7; BPND values in all brain regions (SV2A [1]; baseline scans, all brain regions): > 0.75; intact parent radiotracer in plasma (parent fraction) [4]: 47 ± 12%; plasma free fraction (fp) [5]: 43 ± 5%
5 | CC[C@@H](C(N)=O)N1CCCC1=O [levetiracetam] |  |  |  |  |  |  |  |  |  |  |  |  |  |  |  |  |  | displacement of [^18F]UCB-J binding (SV2A [1]; levetiracetam 30 mg/kg i.v. at 90 min after radiotracer administration, 180-min scan with 5-[^18F]UCB-J): rapid reduction in radiotracer binding
